SMILES strings stand for the structures.

This is an account of results in article PMC5147053 (Drugs in Context, 2016).

The nature of data set [1]: Safety assessment: treatment-emergent adverse events. The format is in vivo, human. The essentials:
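Patients with advanced or metastatic cancer took single 150 mg oral doses of the test compound in a 3-period crossover: high-shear wet granulation, roller-compaction dry-milled and slurry-milled formulations, with washouts of 48 h to 5 days. Safety monitoring covered AEs, SAEs, physical exams, vital signs, lab tests and concomitant medications. TEAEs were graded by CTCAE v3.0 for all patients dosed at least once.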

The conditions of data set [2]: oral; cited from earlier work.
Where [3] appears, read: single 150 mg dose, N=14, regardless of causality.

As to `Cc1cccc(-c2nn3c(c2-c2ccnc4ccc(C(N)=O)cc24)CCC3)n1` [Galunisertib], in data set [1] (14 patients, any formulation), the “SAEs or deaths during the study” value is listed as “no SAEs or deaths”, the “Study discontinuations due to TEAEs” value is “no study discontinuations” and the “TEAEs determined to be related to galunisertib by the investigator” value is “None”. For the same compound, in data set [1] (of 14 patients, any formulation, single 150 mg doses), the “Number of patients reporting TEAEs regardless of causality” value was “Five”. For the same compound, in data set [1] (setting [3]), the “Number of patients with TEAE Convulsion (Grade 1)” value was 1, the “Number of patients with TEAE Dizziness (Grade 1)” value came out at 1, the “Number of patients with TEAE Hyperglycemia (Grade 1)” value was 1 and the “Number of patients with TEAE Lymphopenia (Grade 3)” value is 2. Moreover, in data set [1] (setting [3]), the “Number of patients with TEAE Pyrexia (Grade 1)” value is on record as 1 and the “Number of patients with TEAE Vulvovaginitis (Grade 1)” value is 1. Further, in data set [2], the Mean terminal half-life was 8 h and the “Time of peak plasma concentrations following administration” value was 0.5 to 2 h.
